Shown are actives, neighbours in structure and some others; about 2.2% of the full set was active somewhere.
APJ antagonist: antagonists of human APJ apelin receptor. P35414. CHO-K1 APJ beta-arrestin complementation, luminescence. inhibition, % at 20 µM. actives 0.32% (n = 330,000);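 active means inhibition above about 40% at 20 µM, limit read from the data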;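 further: cells challenged with 10 nM apelin-13 agonist together with compound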
Target sequence (P35414 whole entry, looked up): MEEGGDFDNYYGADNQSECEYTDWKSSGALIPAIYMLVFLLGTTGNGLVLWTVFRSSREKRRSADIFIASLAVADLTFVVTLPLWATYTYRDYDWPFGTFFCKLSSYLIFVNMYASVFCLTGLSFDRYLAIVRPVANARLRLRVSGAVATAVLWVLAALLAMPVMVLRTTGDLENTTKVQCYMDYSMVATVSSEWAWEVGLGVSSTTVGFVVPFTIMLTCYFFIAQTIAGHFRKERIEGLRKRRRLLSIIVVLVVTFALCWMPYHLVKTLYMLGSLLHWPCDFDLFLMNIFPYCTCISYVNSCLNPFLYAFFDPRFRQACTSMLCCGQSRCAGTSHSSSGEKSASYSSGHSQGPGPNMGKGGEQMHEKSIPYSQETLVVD
CCR6 antagonist: blocks CCL20-driven beta-arrestin recruitment at human CCR6 | P51684 | AID 493098 | inhibition, % at 20 µM | actives 0.49% (n = 340,000) | CHO-K1 CCR6 PathHunter beta-arrestin, luminescence, CCL20-stimulated;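 active means compounds whose inhibition of the agonist-driven luminescence signal at 20 µM reaches about 50%, limit read from the data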;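 further: cells stimulated with CCL20 at 14 nM final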
HTR2A ag: mouse HTR2A agonism via beta-arrestin recruitment. P35363. CHO-K1 mHTR2A beta-arrestin complementation, luminescence; percent of 30 µM serotonin response. activation, % at 7.6 µM. actives 0.66% (n = 360,000);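 active means activation above a run cutoff, the mean activation of all tested compounds plus 3 SD, cut at about 14% in these data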
APJ ag: APJ receptor agonism; P35414; CHO-K1 APJ PathHunter beta-arrestin, luminescence; 0% DMSO wells, 100% apelin; activation, % at 20 µM; actives 0.11% (n = 330,000); AID 2520;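 active means activation more than six SD over the plate average, tested at 20 µM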
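Material: CHO-K1 APJ beta-arrestin complementation cell line; Input: cell density 1000 per well; Incubation: compound stimulation 90 min at 25 °C, detection 60 min; Signal: luminescence from split beta-galactosidase complementation, Galacton Star/Emerald II substrate; Controls: DMSO-only wells as negative, 10 nM Apelin-13 as positive control.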
CXCR6 block: inhibitors of human CXCR6 receptor | O00574 | CHO-K1 PathHunter CXCR6 beta-arrestin, luminescence | inhibition, % at 20 µM | actives 0.36% (n = 360,000) | AID 602244; in the data active means inhibition above about 34%, passing the limit was not always enough;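 further: antagonist mode with CXCL16 agonist at 10 nM final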
EBI2 block: EBI2 (human) antagonism | P32249 | EBI2 beta-arrestin recruitment, luminescence, 7a,25-OHC stimulated | inhibition, % at 5 µM | actives 0.81% (n = 360,000); in the data active means inhibition above about 38%;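 further: enzyme fragment complementation signal reports receptor beta-arrestin coupling in cells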
Hits are given with their value; - = inactive; . = no result given.

SMILES	APJ antagonist	CCR6 antagonist	HTR2A ag	APJ ag	CXCR6 block	EBI2 block
Cc1cc(C)c2[nH]c(O)c(N=NC(=S)NCC3CCCO3)c2c1 (centres undefined)	-	-	-	-	-	-
O=[N+]([O-])c1cnc(Sc2ccncn2)c([N+](=O)[O-])c1	.	.	-	.	100.2	-
CC(=O)OCCCNc1cc(SCc2ccco2)c2nonc2c1[N+](=O)[O-]	-	54.8	-	-	-	-
Cc1nn(-c2ccccc2)c(Cl)c1CN(C(=O)CCl)c1cccc2ccccc12	-	-	-	-	-	59.5
O=C1NC(=S)S/C1=C/c1ccc(N2CCOCC2)o1	-	61.6	-	-	-	-
O=C(O)c1cccc(N/N=C(\N=Nc2ccccc2)c2ccccc2)c1	-	-	-	-	-	-
COc1ccc(NC(=O)CN2C(=O)/C(=C3\SC(=S)N(CCC(=O)O)C3=O)c3ccccc32)cc1	-	55	-	-	-	-
c1ccc2nc(NN=C3CCCCC3)ccc2c1	.	77.6	-	.	35.4	-
Cc1cc(C)c(S(=O)(=O)c2ccc(Cl)cc2)c(Cl)n1	-	-	-	-	-	-
COC(=O)[C@]12CCCCC=C1N(Cc1ccc3c(c1)OCO3)C(=O)[C@H](CC(=O)NCC13CC4CC(CC(C4)C1)C3)C2	.	.	-	.	.	-
O=C(NC1CCCCC1)c1nc(-c2c(F)cccc2F)oc1-c1ccccc1	.	.	-	.	.	-
N#CC(C#N)=c1ccc2c(c1)NC1(CCCCC1)N=2	-	54.1	-	-	-	-
Cc1cc(C)n(-c2nc(Nc3ccccc3)nc(-n3nc(C)cc3C)n2)n1	-	-	-	-	-	-
CCC(C(=O)NC(C)(C)C)n1c(-c2ccc3c(c2)OCO3)nc2ccccc21 (centres undefined)	.	.	-	.	.	-
c1ccc(C(c2nnnn2Cc2ccco2)N2CCN(c3nc4ccccc4s3)CC2)cc1 (centres undefined)	-	-	-	-	-	35.5
CCCCc1c(-c2ccccc2OC)ncn1Cc1cccc(-c2ccccc2)c1	.	.	-	.	-	-
CCOC(=O)CSC1=NC(=O)/C(=C\c2ccc(OC(C)=O)cc2)S1	-	77.8	-	-	-	-
CC1=CC(=O)C(Sc2ccc(C)cc2)=CC1=O	.	.	-	.	92.1	-
Oc1cccc2ccc(/C=C/c3ccccc3Br)nc12	-	62.2	-	-	-	-
CCOC(=O)C1(CC)Oc2ccccc2C(c2ccc(OC)cc2)=C1C(=O)OC (centres undefined)	.	-	-	.	48.0	-
CCOC(=O)C(=C1Nc2ccccc2N1)n1c(-c2cccnc2)nc2ccccc21	.	.	-	.	-	-
Cc1ccc(S(=O)(=O)CCC(=O)c2cccc([N+](=O)[O-])c2)cc1	-	58.6	-	-	-	-
N#Cc1c(N2CCN(C(=O)c3ccccc3)CC2)nc(-c2ccccc2)c2c1CCCC2	-	50	-	-	-	-
CC(NC(=O)Cn1ncc(Cl)c(Cl)c1=O)C12CC3CC(CC(C3)C1)C2 (centres undefined)	.	-	-	.	-	63.3
O=S(=O)(/C(=C\c1ccc(C(F)(F)F)cc1)c1nc2ccccc2[nH]1)c1ccccc1	.	.	-	.	-	44.7
SMILES	APJ antagonist	CCR6 antagonist	HTR2A ag	APJ ag	CXCR6 block	EBI2 block
C[C@H](O)[C@@H]1CN2CCc3c([nH]c4ccccc34)[C@@H]2C[C@@H]1N(C)Cc1cc(Cl)cc(Cl)c1	.	.	-	.	-	-
CS(=O)(=O)c1ccc(C(=O)OCC(=O)NC23CC4CC(CC(C4)C2)C3)cc1[N+](=O)[O-]	-	-	-	-	-	65
COc1cc(/C=C2\SC(=S)N(NS(=O)(=O)c3ccc(C)cc3)C2=O)ccc1O	-	-	-	-	37.2	-
O=C(CSc1nc(Cc2ccccc2)nc2ccccc12)c1ccc2c(c1)OCCO2	-	-	19.4	-	-	-
CCOC(=O)N1CCC(Nc2ncnc3c2cnn3-c2ccc(C)cc2C)CC1	-	-	14.5	-	-	-
Cc1ccc(S(=O)(=O)N(C)C[C@@H]2OCc3cnnn3CCCC(=O)N([C@@H](C)CO)C[C@H]2C)cc1	.	.	-	.	-	-
Cn1cnc(S(=O)(=O)N2CCCCC2c2cc(C(=O)Nc3cccc4c3CCCC4)no2)c1 (centres undefined)	.	.	-	.	-	-
O=C(C=Cc1ccccc1)N1CCCCC1	.	-	-	.	-	-
COc1ccc2cc(C3CC=C(CO)CN3S(=O)(=O)c3ccccc3[N+](=O)[O-])n(C(=O)OC(C)(C)C)c2c1 (centres undefined)	.	.	-	.	.	-
N#C/C(=C/c1ccc(-c2cccc([N+](=O)[O-])c2)o1)C(=O)Nc1nc(-c2cccs2)cs1	.	68.7	-	.	-	-
Oc1[nH]c2ccccc2c1N=Nc1nc2ccccc2s1	-	58	-	-	-	-
CCC(C)[C@H]1CNC(=S)N1CCc1cccc2ccccc12 (some centres undefined)	-	-	-	-	-	45.8
CC(C)CN1CCC(C(=O)NC(c2ccc(F)cc2)c2ccc3ccccc3n2)CC1 (centres undefined)	.	.	-	.	-	-
O=[N+]([O-])c1cc(O)c2ncccc2c1	-	54.0	.	-	.	.
C/C(Cl)=C\Cn1c(O)c(N=NC(N)=S)c2cc(Br)ccc21	-	55.1	-	-	-	-
N#Cc1cccc(NC(=O)c2cc(C3CCCCN3S(=O)(=O)c3ccccc3)on2)c1 (centres undefined)	.	.	-	.	-	-
O=C(O)CC1S/C(=N/N=C/c2ccc(-c3ccc(Cl)c([N+](=O)[O-])c3)o2)NC1=O (centres undefined)	-	58	-	-	-	-
CC(C)NC(=O)C1(C)CSCC(=O)N1CCCN1CCOCC1 (centres undefined)	.	.	-	.	.	-
O=C(CNc1ccc(Cl)cc1)c1ccc(Br)cc1	82.7	61.9	-	-	-	-
C[C@@H]1CN([C@@H](C)CO)C(=O)CCCn2nncc2CO[C@@H]1CN(C)C(=O)Nc1cccc(C(F)(F)F)c1	.	.	-	.	-	-
CN(Cc1ccccc1)S(=O)(=O)c1ccc(NC(=S)NC(=O)C2CCCCC2)cc1	-	51.0	-	-	-	-
Cc1ccc2c(c1)C(=O)C(=O)N2CCCOc1ccccc1C	-	-	-	-	-	-
O=c1c2ccccc2n(Cc2ccc(Cl)cc2)c(=O)n1Cc1ccco1	-	-	-	-	-	76.6
CCCc1nc2cc(C)c(Br)c(C)n2c1Cc1ccc(OC)cc1C	.	.	-	.	-	-
COc1ccc(NC(=O)c2cc(C3CCCCN3S(=O)(=O)c3ccccc3)on2)c(C)c1 (centres undefined)	.	.	-	.	-	-
COc1cc(OC)c(-c2c3cc(O)c(=O)cc-3oc3cc(O)c(O)cc23)cc1OC	-	64.3	-	-	-	-
CCc1nc2c(OCCn3cccc3)cccn2c1N(C)C(=O)C1CC1	.	.	-	.	-	-

Bioassay records deposited in PubChem BioAssay by several laboratories.
